Measured values: ChEMBL document CHEMBL1629676, “Inhibitory and bactericidal activities of daptomycin, vancomycin, and teicoplanin against methicillin-resistant Staphylococcus aureus isolates collected from 1985 to 2007” (2009)
Converted amounts (≈) assume the structure as drawn.

Tests used:
[1] = test system: Staphylococcus aureus; experiment: Antimicrobial activity against methicillin-resistant Staphylococcus aureus by broth dilution assay; type: functional
[2] = test system: Staphylococcus aureus; experiment: Antimicrobial activity against methicillin-resistant Staphylococcus aureus assessed as >=3log10 CFU/ml reduction in bacterial growth after 24 to 48 hrs by CLSI method; type: functional
Procedure, shortened: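 MBC per CLSI: entire 0.1 ml from the MIC well and from wells 4 dilutions above the MIC spread on blood agar, dried 20 min, then spread evenly; incubated 35 to 37°C for 24 to 48 h. MBC taken as the lowest dilution giving ≥99.9% (≥3-log10 CFU/ml) reduction versus the growth control count.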

Compound	MIC50 [1] [mg/L]	MIC90 [1] [mg/L]	MBC50 [2] [mg/L]	MBC90 [2] [mg/L]
CC(=O)N[C@@H]1[C@H](Oc2c3cc4cc2Oc2ccc(cc2Cl)[C@@H](O[C@@H]2O[C@@H](CO)[C@@H](O)[C@H](O)[C@@H]2NC(C)=O)[C@@H]2NC(=O)[C@H](NC(=O)[C@@H]4NC(=O)[C@H]4NC(=O)[C@@H](Cc5ccc(c(Cl)c5)O3)NC(=O)[C@H](N)c3ccc(O)c(c3)Oc3cc(O)cc4c3)c3ccc(O)c(c3)-c3c(O[C@H]4O[C@H](CO)[C@@H](O)[C@@H](O)[C@@H]4O)cc(O)cc3[C@@H](C(=O)O)NC2=O)O[C@@H](CO)[C@@H](O)[C@@H]1O	1 (≈ 0.566 µM)	1 (≈ 0.566 µM)	2 (≈ 1.13 µM)	32 (≈ 18.1 µM)
CCCCCCCCCC(=O)N[C@@H](Cc1c[nH]c2ccccc12)C(=O)N[C@H](CC(N)=O)C(=O)N[C@@H](CC(=O)O)C(=O)N[C@@H]1C(=O)NCC(=O)N[C@@H](CCCN)C(=O)N[C@@H](CC(=O)O)C(=O)N[C@H](C)C(=O)N[C@@H](CC(=O)O)C(=O)NCC(=O)N[C@H](CO)C(=O)N[C@@H]([C@H](C)CC(=O)O)C(=O)N[C@@H](CC(=O)c2ccccc2N)C(=O)O[C@@H]1C	0.5 (≈ 0.309 µM)	0.5 (≈ 0.309 µM)	0.5 (≈ 0.309 µM)	1 (≈ 0.617 µM)
CN[C@H](CC(C)C)C(=O)N[C@H]1C(=O)N[C@@H](CC(N)=O)C(=O)N[C@H]2C(=O)N[C@H]3C(=O)N[C@H](C(=O)N[C@H](C(=O)O)c4cc(O)cc(O)c4-c4cc3ccc4O)[C@H](O)c3ccc(c(Cl)c3)Oc3cc2cc(c3O[C@@H]2O[C@H](CO)[C@@H](O)[C@H](O)[C@H]2O[C@H]2C[C@](C)(N)[C@H](O)[C@H](C)O2)Oc2ccc(cc2Cl)[C@H]1O [VANCOMYCIN]	1 (≈ 0.69 µM)	1 (≈ 0.69 µM)	1 (≈ 0.69 µM)	1 (≈ 0.69 µM)
